Laboratory results reported in ChEMBL document CHEMBL1129238, “Structure--activity relationships of 1-(2-Deoxy-2-fluoro-beta-L-arabinofuranosyl)pyrimidine nucleosides as anti-hepatitis B virus agents” (J Med Chem, 1996).
pEC50, pIC50: −log10 of the molar value.

Tests used:
Homo sapiens [1] = organism: Homo sapiens; assay: Anti hepatitis-B virus activity was evaluated in 2.2.15 cells.; type: functional, cell-based; settings: HepG2 2.2.15
Method in brief: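 HBV-producing 2.2.15 cells; EC50 reported; compounds examined at concentrations up to 10 μM.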

Homo sapiens [2] = organism: Homo sapiens; assay: The growth inhibition activity for the compound was evaluated in 2.2.15 cells.; type: functional, cell-based; settings: HepG2 2.2.15
Method in brief: (§1)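 Cytotoxicity (growth inhibition, IC50) measured in 2.2.15 cells and in CEM cells, with compounds tested at concentrations up to 200 μM.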

CCRF-CEM = assay: The growth inhibition activity for the compound was evaluated in CEM cells.; type: functional, cell-based; settings: Homo sapiens; method in brief: as §1
Homo sapiens [3] = organism: Homo sapiens; assay: Selectivity index was determined from the ratio of IC50 to the EC50 values evaluated in 2.2.15 cells.; type: functional, HepG2 2.2.15
Method in brief: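 Selectivity computed as the ratio of the growth-inhibition IC50 to the anti-HBV EC50, both from 2.2.15 cells. Compounds were tested up to 200 μM for toxicity and up to 10 μM for antiviral activity.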

| pEC50 (Homo sapiens [1]) | pIC50 (CCRF-CEM) | Compound | pIC50 (Homo sapiens [2]) | Selectivity (Homo sapiens [3]) |
| --- | --- | --- | --- | --- |
| 5.30 |  | Nc1nc(=O)n([C@@H]2O[C@H](CO)[C@@H](O)[C@@H]2F)cc1I [FIACITABINE] | < 3.70 | >40 |
| < 5.00 |  | Nc1nc(=O)n([C@H]2O[C@@H](CO)[C@H](O)[C@H]2F)cc1Br | < 3.70 |  |
| < 5.00 |  | O=c1[nH]c(=O)n([C@@H]2O[C@H](CO)[C@@H](O)[C@H]2F)cc1I | < 3.70 |  |
| < 5.00 |  | Nc1nc(=O)n([C@H]2O[C@@H](CO)[C@H](O)[C@H]2F)cc1Cl | < 3.70 |  |
| < 5.00 |  | Nc1nc(=O)n([C@H]2O[C@@H](CO)[C@H](O)[C@H]2F)cc1F | < 3.70 |  |
| < 5.00 |  | O=c1[nH]c(=O)n([C@H]2O[C@@H](CO)[C@H](O)[C@H]2F)cc1F | < 3.70 |  |
| 5.85 | < 4.00 | Nc1ccn([C@@H]2O[C@H](CO)[C@@H](O)[C@@H]2F)c(=O)n1 | < 3.70 | >140 |

Further lines, the compound ahead of its results:

| Compound | pEC50 (Homo sapiens [1]) | pIC50 (CCRF-CEM) | pIC50 (Homo sapiens [2]) | Selectivity (Homo sapiens [3]) |
| --- | --- | --- | --- | --- |
| O=c1[nH]c(=O)n([C@@H]2O[C@H](CO)[C@@H](O)[C@@H]2F)cc1C(F)(F)F | < 5.00 |  | < 3.70 |  |
| O=c1[nH]c(=O)n([C@H]2O[C@@H](CO)[C@H](O)[C@@H]2F)cc1/C=C/Br | < 5.00 | < 4.00 | < 3.70 |  |
| Cc1cn([C@@H]2O[C@H](CO)[C@@H](O)[C@@H]2F)c(=O)[nH]c1=O [5-METHYL-2'-FLUOROARAURACIL] | 7.00 | < 3.70 | < 3.70 | >2000 |
| O=c1[nH]c(=O)n([C@H]2O[C@@H](CO)[C@H](O)[C@H]2F)cc1Cl | < 5.00 |  | < 3.70 |  |
| CCc1cn([C@H]2O[C@@H](CO)[C@H](O)[C@@H]2F)c(=O)[nH]c1=O | < 5.00 |  | < 3.70 |  |
| O=c1[nH]c(=O)n([C@H]2O[C@@H](CO)[C@H](O)[C@H]2F)cc1Br | < 5.00 |  | < 3.70 |  |
| C#Cc1cn([C@H]2O[C@@H](CO)[C@H](O)[C@H]2F)c(=O)[nH]c1=O | < 5.00 |  | < 3.70 |  |
